ChEMBL document CHEMBL2407089, “Microwave-assisted synthesis of some new pyrazolopyridines and their antioxidant, antitumor and antimicrobial activities” (Eur J Med Chem, 2013)
In brackets after ≈: the same amount, converted by molar mass. Activity calls are given as the source filed them. No cut-off for these calls is given here.

Tests used:
HepG2 = assay: Cytotoxicity against human HepG2 cells by SRB assay; assay type: functional, cell-based
[1] = system: Radical scavenging activity; assay: Antioxidant activity assessed as DPPH free radical scavenging activity after 30 mins by spectrophotometry; assay type: functional
In short: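 EC50, the amount giving half-maximal scavenging, was taken from serial dilutions (5–50 μg/ml) in DMSO run against DPPH in DMSO (6 mg/50 ml stock) to a 3 ml total. Incubated 30 min in the dark at room temperature, with a DMSO control and A517 read-out. Scavenging % = [1 − (A sample/A control)] × 100.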

[2] = system: Radical scavenging activity; assay: Antioxidant activity assessed as DPPH free radical scavenging activity at 50 ug after 30 mins by spectrophotometry; assay type: functional
In short: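 Each sample (50 μg) dissolved in 1 ml DMSO; 250 μl added to 1 ml DPPH in DMSO (6 mg/50 ml), brought to 3 ml with DMSO. DMSO served as control. Vortexed, kept 30 min in the dark at room temperature, and absorbance read at 517 nm. Scavenging % = [1 − (A sample/A control)] × 100.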

MCF7 = assay: Cytotoxicity against human MCF7 cells by SRB assay; assay type: functional, cell-based
Bacillus = assay: Antimicrobial activity against Bacillus assessed as diameter of inhibition zone at 10 mg/ml after 24 hrs by cut-plug method; assay type: functional
In short: (§1)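 Bacteria were maintained on nutrient agar and fungi on Sabouraud agar slopes. Testing used the cut-plug technique on nutrient agar, incubated at 30°C for 24 h, and inhibition zone diameters were measured in mm.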

Enterobacter cloacae = assay: Antimicrobial activity against Enterobacter cloaca assessed as diameter of inhibition zone at 10 mg/ml after 24 hrs by cut-plug method; assay type: functional; conditions: read-out: DIZ; in short: as §1
Fusarium oxysporum = assay: Antifungal activity against Fusarium oxysporum assessed as diameter of inhibition zone at 10 mg/ml after 24 hrs by cut-plug method; assay type: functional; in short: as §1
Escherichia coli = assay: Antimicrobial activity against Escherichia coli assessed as diameter of inhibition zone at 10 mg/ml after 24 hrs by cut-plug method; assay type: functional; conditions: read-out: DIZ; in short: as §1
Serratia = assay: Antimicrobial activity against Serratia assessed as diameter of inhibition zone at 10 mg/ml after 24 hrs by cut-plug method; assay type: functional; conditions: read-out: DIZ; in short: as §1
Penicillium expansum = assay: Antifungal activity against Penicillium expansum assessed as diameter of inhibition zone at 10 mg/ml after 24 hrs by cut-plug method; assay type: functional; conditions: for zone of inhibition at 10000 µg/mL: read-out: DIZ; in short: as §1

Compound | IC50 (HepG2) | EC50 [1] | Activity [2] | IC50 (MCF7) | zone of inhibition at 10000 µg/mL (Bacillus; read-out: DIZ) | zone of inhibition at 10000 µg/mL (Enterobacter cloacae) | zone of inhibition at 10000 µg/mL (Fusarium oxysporum; read-out: DIZ) | zone of inhibition at 10000 µg/mL (Escherichia coli) | zone of inhibition at 10000 µg/mL (Serratia) | zone of inhibition at 10000 µg/mL (Penicillium expansum) | diameter of the inhibition zone (DIZ) (Bacillus) | diameter of the inhibition zone (DIZ) (Fusarium oxysporum) | diameter of the inhibition zone (DIZ) (Penicillium expansum)
Clc1ccc(-c2cc3ncc4c(-c5cccnc5)nn(-c5ccccc5)c4n3n2)cc1 | 16.2 µg/mL (≈ 38.3 µM) | 80.5 µg/mL (≈ 190 µM) | 29.4% | 14.7 µg/mL (≈ 34.8 µM) |  |  |  |  |  |  |  |  | 
N#Cc1cc2c(-c3cccnc3)nn(-c3ccccc3)c2[nH]c1=O | 3.3 µg/mL (≈ 10.5 µM) | > 100 µg/mL | 1.14% | 3 µg/mL (≈ 9.57 µM) |  |  |  |  |  |  |  |  | 
O=C(N[C@H](CO)[C@H](O)c1ccc([N+](=O)[O-])cc1)C(Cl)Cl [CHLORAMPHENICOL] |  |  |  |  | 21 mm | 17 mm | 12 mm | 18 mm | 25.8 mm | 10 mm |  |  | 
O=C(c1ccc(F)cc1)c1cc2c(-c3cccnc3)nn(-c3ccccc3)c2[nH]c1=O | 7.8 µg/mL (≈ 19 µM) | 4.21 µg/mL (≈ 10.3 µM) | 72.3% | 8.7 µg/mL (≈ 21.2 µM) |  | 21 mm |  | 15 mm | 17.5 mm |  | inactive | inactive | inactive
N#Cc1cc2c(-c3cccnc3)nn(-c3ccccc3)c2[nH]c1=S | 3.9 µg/mL (≈ 11.8 µM) | 92.85 µg/mL (≈ 282 µM) | 17% | 2.7 µg/mL (≈ 8.2 µM) |  |  |  |  |  |  |  |  | 
CCOC(=O)c1cc2c(-c3cccnc3)nn(-c3ccccc3)c2nc1-c1cccnc1 | 3.75 µg/mL (≈ 8.9 µM) |  | inactive | 6.9 µg/mL (≈ 16.4 µM) |  |  |  |  |  |  |  |  | 
c1ccc(-c2cc3ncc4c(-c5cccnc5)nn(-c5ccccc5)c4n3n2)cc1 | 17.3 µg/mL (≈ 44.5 µM) | > 100 µg/mL | 9.47% | 15.9 µg/mL (≈ 40.9 µM) |  |  |  |  |  |  |  |  | 
O=C1O[C@H]([C@@H](O)CO)C(O)=C1O [ASCORBIC ACID] |  | 3.22 µg/mL (≈ 18.3 µM) | 82.8% |  |  |  |  |  |  |  |  |  | 
O=C(c1ccc(Cl)cc1)c1cc2c(-c3cccnc3)nn(-c3ccccc3)c2[nH]c1=O | 9 µg/mL (≈ 21.1 µM) | 8.97 µg/mL (≈ 21 µM) | 63.6% | 6.45 µg/mL (≈ 15.1 µM) |  | 19 mm |  | 19 mm | 17 mm |  | inactive | inactive | inactive
COc1cccc2c1C(=O)c1c(O)c3c(c(O)c1C2=O)C[C@@](O)(C(=O)CO)C[C@@H]3O[C@H]1C[C@H](N)[C@H](O)[C@H](C)O1 [DOXORUBICIN] | 3.1 µg/mL (≈ 5.7 µM) |  |  |  |  |  |  |  |  |  |  |  | 
Cc1ccc(-c2cc3ncc4c(-c5cccnc5)nn(-c5ccccc5)c4n3n2)cc1 | 12.9 µg/mL (≈ 32.1 µM) | 53.76 µg/mL (≈ 134 µM) | 39.6% | 10.5 µg/mL (≈ 26.1 µM) |  |  |  |  |  |  |  |  | 
O=C(c1cccnc1)c1cc2c(-c3cccnc3)nn(-c3ccccc3)c2[nH]c1=O | 11 µg/mL (≈ 28 µM) | 38.64 µg/mL (≈ 98.2 µM) | 36% | 10.1 µg/mL (≈ 25.7 µM) |  | 11.5 mm |  | 10.5 mm | 12.5 mm |  | inactive | inactive | inactive
Cc1ccc(C(=O)c2cc3c(-c4cccnc4)nn(-c4ccccc4)c3[nH]c2=O)cc1 | 8.85 µg/mL (≈ 21.8 µM) | 54.76 µg/mL (≈ 135 µM) | 38.9% | 9.9 µg/mL (≈ 24.4 µM) |  | 12.5 mm |  | 17 mm | 17 mm | 10 mm | inactive | inactive | 
